# Screens deposited in PubChem by Broad Institute.
# FGF22 binding = shifts melting point of recombinant human FGF22; Q9HCT0; recombinant FGF22 thermal shift, SYPRO orange fluorescence; percent of sucrose octasulfate shift, DMSO zero; activity (Tm shift, normalised), % at 9.99 µM; 1.5% of 340,000 active; AID 651658;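 active = mean Tm shift, scaled 0 neutral to 100 positive control, at about 1.3% or above, every replicate too, limit read from the data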
# Target sequence (Q9HCT0 whole entry, looked up): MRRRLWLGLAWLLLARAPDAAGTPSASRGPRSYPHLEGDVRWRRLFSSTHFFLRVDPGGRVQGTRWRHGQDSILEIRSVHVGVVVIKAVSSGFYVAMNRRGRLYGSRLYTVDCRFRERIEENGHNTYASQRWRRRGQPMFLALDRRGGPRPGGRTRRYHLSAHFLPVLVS
# FN deposit inh = fibronectin deposition inhibition; 0.086% of 350,000 active; inhibition, % at 12.6 µM; AID 743247; AH1F fibroblasts, Alexa488-fibronectin deposition fluorescence, overnight;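 active = mean inhibition across replicates of 30% or more, regardless of how many single replicates reach that level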
#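 Assay system: AH1F fibroblasts / Quantity: 10000 cells per well / Medium: DMEM plus 2% serum, read in PBS / Reagent: labelled fibronectin 24 nM / Dosing: single dose, pinned / Times: 1 h cell attachment, overnight exposure to compound and label / Signal: fluorescence, ex 485 nm, em 525 nm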
# SIRT5 inh = blocks human SIRT5 desuccinylation of peptide; inhibition, % at 15 µM; Q9NXA8; Purified SirT5, succinyl-peptide AMC, trypsin-coupled fluorescence; 1.1% of 330,000 active; in the data active = inhibition above about 15%
# Target sequence (Q9NXA8 whole entry, looked up): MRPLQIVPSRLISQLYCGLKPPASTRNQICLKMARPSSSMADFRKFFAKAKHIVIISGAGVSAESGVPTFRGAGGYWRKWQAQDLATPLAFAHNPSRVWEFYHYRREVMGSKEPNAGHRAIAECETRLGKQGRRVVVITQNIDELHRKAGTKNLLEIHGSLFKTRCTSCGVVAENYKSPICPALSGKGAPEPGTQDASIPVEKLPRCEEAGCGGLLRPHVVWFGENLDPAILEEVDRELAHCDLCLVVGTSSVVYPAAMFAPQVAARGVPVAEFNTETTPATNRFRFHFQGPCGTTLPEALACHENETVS
# E-sel inducer = induces E-selectin expression in human endothelial cells; P16581; HUVEC E-selectin immunofluorescence imaging; normalized: neutral wells 0, TNF-alpha wells 100; activation, % at 7.58 µM; 0.37% of 260,000 active;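 active = mean E-selectin-positive cell signal at least 10% of the positive control, reached in at least 60% of replicates, without over 20% cell loss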
#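 System: HUVEC, human umbilical vein endothelial cells; quantity: 3,000 cells/well; buffer or medium: EGM-2 medium, gelatin-coated wells; dosing: single-point compound dose; detection: immunofluorescence imaging; evaluation: % PE-positive cells; benchmarks: TNF-alpha, DMSO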
# Ecoli rRNA inh = inhibits bacterial ribosomal RNA function over humanized ribosomes; AID 720706; E. coli WT GFP vs humanized-ribosome RFP mutants, fluorescence, 24 h; hits give low values; DMSO median 0, no signal -100; GFP signal change (wild-type ribosome), % (test concentration not listed); 1.6% of 350,000 active;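 active = significant combined selectivity score with lowered wild-type GFP, culture density cut under 30%, mutant RFP and density less affected; inactive = any of these conditions unmet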
# Statin myotox sup = protects C2C12 myotubes from simvastatin toxicity | 0.78% of 330,000 active | rescue of ATP level, % at 7.49 µM | ATP luminescence, 48 h; scaled: DMSO 0, geranylgeraniol control 100;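 active = mean ATP rescue above about 67%, or every replicate alone reaching that limit, limit read from the data, passing the limit was not always enough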;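 also: myotubes were challenged with 10 µM simvastatin during compound exposure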
# Numbers stand for hits; n = inactive; x = not tested or not shown. An excerpt weighted towards active compounds, which were near 4% of everything screened.
SMILES,FGF22 binding,FN deposit inh,SIRT5 inh,E-sel inducer,Ecoli rRNA inh,Statin myotox sup
O=C(Nc1nccs1)[C@@H]1[C@@H](CO)[C@@H]2Cn3c(cccc3=O)[C@@H]2N1C(=O)C1CCC1,n,x,n,n,n,n
COc1ccc([C@H]2N[C@]3(CCCN(Cc4ccc(C)cc4)C3=O)[C@H]3C(=O)N(C)C(=O)[C@@H]23)cc1,n,n,39.0,n,n,n
COc1ccc(NC(=O)C(c2ccccc2)c2ccccc2)cn1,43,n,n,n,n,x
O=C(c1ccc(Cl)cc1[N+](=O)[O-])N1CCc2ccccc2C1,43.0,n,n,n,n,n
c1cc(CNCC2CCCO2)ccn1 (centres undefined),43,n,n,x,x,x
Cc1noc(C)c1NC(=O)N(C)C[C@@H]1Oc2ccc(NC(=O)c3ccncc3)cc2C(=O)N([C@@H](C)CO)C[C@H]1C,n,x,n,n,n,n
CCCC(CCC(=O)Nc1ccc(C(=O)OCC)cc1)C(=O)O (centres undefined),x,x,x,x,x,105.5
O=C(C[C@H]1CC[C@@H](NS(=O)(=O)c2ccc(F)cc2)[C@@H](CO)O1)NCc1ccncn1,n,x,n,n,n,n
O=C(Nc1cccc(F)c1)Nc1cccc(Cl)c1,n,n,n,x,n,n
Cc1cc(NC(=O)CSc2nnc(-c3ccco3)o2)no1,x,x,n,x,n,n
c1ccc(CSc2nnc(-c3ccccn3)n2-c2ccccc2)cc1,x,n,x,x,x,107
N=C1SCC(=O)N1c1ncc(Cc2ccc(F)cc2)s1,n,n,n,x,-47.5,n
O=S(=O)(c1ccccc1)N1CCCCN2[C@H](C1)[C@@H](c1ccc(C#CC3CCCC3)cc1)[C@@H]2CO,n,n,15.3,n,n,n
S=C(NCCc1ccccc1)N1CCc2ccccc2C1,x,x,n,x,-21.9,x
COc1ccccc1NC(=O)N[C@H]1CC[C@H](CCNS(=O)(=O)c2ccccc2)O[C@@H]1CO,n,x,n,n,n,n
COc1cc(NC(=O)CSc2ncnc3scc(-c4ccccc4)c23)c(C(=O)O)cc1OC,43,n,n,x,n,x
Cc1cc(=O)[nH]c(CN2CCC(c3ccccc3)CC2)n1,n,n,n,x,n,x
Clc1ccc(/C=N/Nc2ccccn2)cc1,n,n,n,n,n,n
CO[C@@H](C(=O)N(C)C[C@H]1OCc2ccccc2-c2ccccc2C(=O)N([C@@H](C)CO)C[C@@H]1C)c1ccccc1,n,n,19.3,n,n,n
COCCNC(=O)c1cccc2c(-c3ccnn3C)coc12,n,x,x,n,n,n
Cc1nn(CC2CC2)c(=O)n1-c1ccc(Oc2ccccc2)cc1,43,n,n,n,n,x
C[C@@H]1CN([C@H](C)CO)C(=O)c2cc(NC(=O)Cc3ccccc3)ccc2O[C@H]1CN(C)C(=O)NC1CCCCC1,n,n,n,71,n,n
O=C(C1CCCCC1)N1C[C@@H]2[C@H](c3ccccc31)[C@@H](CO)N2CC1CCOCC1,n,x,n,n,n,n
O=c1[nH]nc(SCc2nc3ccccc3s2)n1C1CC1,43,n,n,x,n,n
Cc1cc(NS(=O)(=O)c2ccc(NC(=O)COc3ccc(Br)cc3)cc2)nc(C)n1,n,n,33.0,x,n,n
SMILES,FGF22 binding,FN deposit inh,SIRT5 inh,E-sel inducer,Ecoli rRNA inh,Statin myotox sup
CC(=O)O[C@H]1CC[C@@]2(C)[C@@H](CC[C@H]3[C@@H]4CC[C@H](C(C)O)[C@@]4(C)CC(=O)[C@@H]32)C1 (some centres undefined),n,n,23,n,n,n
FC(F)Sc1ccc(NC(=S)NCc2ccccc2)cc1,43,n,n,x,n,n
Fc1ccc(-n2cc(CNCCc3ccncc3)c(-c3ccccc3Cl)n2)cc1,n,n,n,x,n,x
NCc1c(O)ccc2ccccc12,n,n,n,n,n,x
O=C(CP(=O)(c1ccccc1)c1ccccc1)Nc1nc2ccccc2s1,n,n,n,n,-36,x
COc1ccc(-c2c(C(=O)c3ccccc3)[nH]c(N)c2C(=O)NCc2ccccc2)cc1OC,n,n,n,x,-35.5,x
CCCNC(=O)N1C[C@H]2[C@@H](c3ccccc31)[C@@H](CO)N2Cc1ccc(F)cc1,n,x,n,n,n,n
CCC(=O)Nc1ccc(C(=O)N/N=C/c2c(C)[nH]c3ccccc23)cc1,n,n,n,n,n,n
CC1C/C(=N/Nc2nc3ccccc3[nH]2)CC(C)(C)C1 (centres undefined),43.4,n,n,x,n,x
O=C(C[C@H]1C[C@@H]2c3cc(NC(=O)NC4CCCC4)ccc3O[C@@H]2[C@H](CO)O1)NCc1cccc(F)c1,n,x,n,n,n,n
C[C@@H]1CN([C@@H](C)CO)C(=O)c2cccc(NC(=O)Nc3ccc(C(F)(F)F)cc3)c2O[C@H]1CN(C)S(=O)(=O)c1ccc(Cl)cc1,n,x,n,x,n,n
O=C(CC(=O)Nc1nc(C23CC4CC(CC(C4)C2)C3)cs1)NCCO,n,n,n,n,n,n
C[C@@H]1CN([C@H](C)CO)C(=O)c2cc(-c3ccncc3)cnc2O[C@@H]1CN(C)C(=O)c1ccc(F)cc1,n,n,n,n,n,n
COc1ccc(CN(C2CCCC2)S(=O)(=O)c2ccc(-n3cnnn3)cc2)cc1,x,n,x,x,x,n
Cc1noc(C)c1S(=O)(=O)Nc1ccc2c(c1)C(=O)N([C@H](C)CO)C[C@H](C)[C@@H](CN(C)S(=O)(=O)c1ccc(F)cc1)OCCCC[C@H](C)O2,n,x,n,n,n,x
Cc1ccc(OCCC(=O)Nc2ccc(S(=O)(=O)Nc3cc(C)nc(C)n3)cc2)cc1,n,n,n,n,n,x
CC(C)NC(=O)N1CC2(C1)[C@H](c1ccccc1)[C@@H](CO)N2Cc1cccnc1,n,x,n,n,n,x
CCCC#Cc1ccc2c(c1)O[C@@H](CN(C)C(=O)Nc1ccccc1F)[C@H](C)CN([C@H](C)CO)S2(=O)=O,n,n,20.4,n,n,n
Cn1c(=O)n(Cc2ccccc2)c(=O)c2c1nc1n2CCCN1Cc1ccccc1,x,x,x,x,x,116
COc1cc(C2SCCS2)cc(Br)c1Oc1ncccc1[N+](=O)[O-],n,n,x,61,n,x
CCOc1ccc(NC(=S)N(CCc2ccncc2)C(C)C)cc1,n,n,n,n,n,n
CCOCCCN1CN(S(=O)(=O)c2ccc(Cl)cc2)c2nc3ccccc3nc21,x,x,x,x,x,133
N#C/C(=N\Nc1ccccc1)C(N)=S,n,n,x,x,n,x
